How the values were obtained:
A549 = experiment: Cytotoxicity against human A549 cells assessed as reduction in cell viability measured after 48 hrs by MTT assay; type: functional, cell-based; conditions: A549, 48 h
Summary of the method: (§1)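 Cells in DMEM with 10% FBS, penicillin/streptomycin, 37 °C, 5% CO2. Seeded at 5×10^3 per well directly into medium holding graded concentrations of sample and incubated 48 h. MTT (5 mg/mL in PBS) added for 4 h, medium replaced with DMSO, absorbance read at 492 nm. IC50 taken as the concentration giving 50% inhibition of proliferation; three replicates, means ± SD.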

HCT-116 = experiment: Cytotoxicity against human HCT-116 cells assessed as reduction in cell viability measured after 48 hrs by MTT assay; type: functional, cell-based; conditions: HCT-116, 48 h; summary of the method: as §1
HepG2 = experiment: Cytotoxicity against human HepG2 cells assessed as reduction in cell viability measured after 48 hrs by MTT assay; type: functional, cell-based; conditions: HepG2, 48 h; summary of the method: as §1
MCF7 = experiment: Cytotoxicity against human MCF7 cells assessed as reduction in cell viability measured after 48 hrs by MTT assay; type: functional, cell-based; conditions: MCF7, 48 h; summary of the method: as §1
GES1 = experiment: Cytotoxicity against human GES1 cells assessed as reduction in cell viability measured after 48 hrs by MTT assay; type: cell-based; conditions: GES1, 48 h; summary of the method: as §1

`CC(=O)O[C@H]1CC[C@@]2(C)C(=CC[C@H]3[C@@H]4C[C@@H]5O[C@H](CC[C@H](C)c6nnc(-c7cccc8ccccc78)s6)[C@@H](C)[C@@H]5[C@@]4(C)CC[C@@H]32)C1` showed an IC50 (A549) greater than 100 µM and an IC50 (HCT-116) greater than 100 µM.

For `Cc1nnc([C@H](C)CC[C@H]2O[C@H]3C[C@H]4[C@@H]5CC=C6C[C@@H](O)CC[C@]6(C)[C@H]5CC[C@]4(C)[C@H]3[C@@H]2C)s1`, the IC50 (HepG2) was 33.2 µM, the IC50 (A549) was 36.7 µM and the IC50 (MCF7) was 33.8 µM. For the same compound, the IC50 (HCT-116) was 48.9 µM and the IC50 (GES1) was 107 µM.

With `Cc1nnc([C@H](C)CC[C@H]2O[C@H]3C[C@H]4[C@@H]5CC=C6C[C@@H](O)CC[C@]6(C)[C@H]5CC[C@]4(C)[C@H]3[C@@H]2C)o1` the IC50 (HepG2) was 34.2 µM, the IC50 (A549) was 30.4 µM and the IC50 (MCF7) was 20.4 µM. The IC50 (HCT-116) was 51.6 µM and the IC50 (GES1) was 72.8 µM.

In the case of `CC(=O)O[C@H]1CC[C@@]2(C)C(=CC[C@H]3[C@@H]4C[C@@H]5O[C@H](CC[C@@H](C)c6nnc(C)s6)[C@@H](C)[C@@H]5[C@@]4(C)CC[C@@H]32)C1`, the IC50 (HepG2) is reported as 34.2 µM, the IC50 (A549) is reported as 40.3 µM and the IC50 (MCF7) is reported as 47.7 µM. For the same compound, the IC50 (HCT-116) was greater than 100 µM and the IC50 (GES1) was 75.8 µM.

In the case of `CC(=O)O[C@H]1CC[C@@]2(C)C(=CC[C@H]3[C@@H]4C[C@@H]5O[C@H](CC[C@@H](C)c6nnc(-c7cccnc7)o6)[C@@H](C)[C@@H]5[C@@]4(C)CC[C@@H]32)C1`, the IC50 (HepG2) is reported as 82.6 µM, the IC50 (A549) is reported as 33.5 µM and the IC50 (MCF7) is reported as greater than 100 µM. It also gave an IC50 (HCT-116) of 72.5 µM and an IC50 (GES1) of 62.4 µM.

Compound `C[C@H]1[C@H]2[C@H](C[C@H]3[C@@H]4CC=C5C[C@@H](O)CC[C@]5(C)[C@H]4CC[C@]23C)O[C@@H]1CC[C@H](C)c1nnc(-c2cccc3ccccc23)o1` has an IC50 (HepG2) of 29.2 µM, an IC50 (A549) of 31.3 µM and an IC50 (MCF7) of 69.7 µM. For the same compound, the IC50 (HCT-116) was greater than 100 µM and the IC50 (GES1) was 298 µM.

In the case of `CC(=O)O[C@H]1CC[C@@]2(C)C(=CC[C@H]3[C@@H]4C[C@@H]5O[C@H](CC[C@H](C)c6nnc(-c7cccc8ccccc78)o6)[C@@H](C)[C@@H]5[C@@]4(C)CC[C@@H]32)C1`, the IC50 (GES1) is reported as 70.1 µM.

Work on `C[C@H]1[C@H]2[C@H](C[C@H]3[C@@H]4CC=C5C[C@@H](O)CC[C@]5(C)[C@H]4CC[C@]23C)O[C@@H]1CC[C@@H](C)c1nnc(-c2ccccc2)o1` yielded an IC50 (HepG2) of 39.5 µM, an IC50 (A549) of 64.2 µM and an IC50 (MCF7) of 53 µM. It also gave an IC50 (HCT-116) greater than 100 µM and an IC50 (GES1) of 120 µM.

With `CO[C@@]12[C@H](COC(N)=O)C3=C(C(=O)C(C)=C(N)C3=O)N1C[C@@H]1N[C@@H]12` [MITOMYCIN] the IC50 (HepG2) was 32.6 µM, the IC50 (A549) was 11 µM and the IC50 (MCF7) was 16.7 µM. The IC50 (HCT-116) was 11 µM and the IC50 (GES1) was 21.1 µM.

`CC(=O)O[C@H]1CC[C@@]2(C)C(=CC[C@H]3[C@@H]4C[C@@H]5O[C@H](CC[C@@H](C)c6nnc(-c7ccccc7)o6)[C@@H](C)[C@@H]5[C@@]4(C)CC[C@@H]32)C1` showed an IC50 (HepG2) of 63.2 µM, an IC50 (A549) of 84.5 µM and an IC50 (MCF7) greater than 100 µM. The IC50 (HCT-116) was greater than 100 µM and the IC50 (GES1) was 82.3 µM.

`COc1ccc(-c2nnc([C@H](C)CC[C@H]3O[C@H]4C[C@H]5[C@@H]6CC=C7C[C@@H](OC(C)=O)CC[C@]7(C)[C@H]6CC[C@]5(C)[C@H]4[C@@H]3C)o2)cc1` showed an IC50 (GES1) of 151 µM.

For `COc1ccc(-c2nnc([C@H](C)CC[C@H]3O[C@H]4C[C@H]5[C@@H]6CC=C7C[C@@H](O)CC[C@]7(C)[C@H]6CC[C@]5(C)[C@H]4[C@@H]3C)s2)cc1`, the IC50 (HepG2) was 23.1 µM, the IC50 (A549) was 16.4 µM and the IC50 (MCF7) was greater than 100 µM. For the same compound, the IC50 (HCT-116) was greater than 100 µM and the IC50 (GES1) was 209 µM.

`COc1ccc(-c2nnc([C@H](C)CC[C@H]3O[C@H]4C[C@H]5[C@@H]6CC=C7C[C@@H](O)CC[C@]7(C)[C@H]6CC[C@]5(C)[C@H]4[C@@H]3C)o2)cc1` gave an IC50 (HCT-116) greater than 100 µM.

From ChEMBL document CHEMBL4715838, “Novel diosgenin derivatives containing 1,3,4-oxadiazole/thiadiazole moieties as potential antitumor agents: Design, synthesis and cytotoxic evaluation” (Eur J Med Chem, 2020)
